CHRM4 antagonist: blocks acetylcholine activation of human M4 receptor; CHO-hM4 cells, ACh EC80, Fluo-8 calcium fluorescence; inhibition, % at 3 µM; 0.73% of 360,000 active; AID 624125;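 active = inhibition above its plate's cutoff, the mean inhibition of sample wells plus 3 SD, cut at about 27% in these data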
Target sequence (P08173 whole entry, looked up): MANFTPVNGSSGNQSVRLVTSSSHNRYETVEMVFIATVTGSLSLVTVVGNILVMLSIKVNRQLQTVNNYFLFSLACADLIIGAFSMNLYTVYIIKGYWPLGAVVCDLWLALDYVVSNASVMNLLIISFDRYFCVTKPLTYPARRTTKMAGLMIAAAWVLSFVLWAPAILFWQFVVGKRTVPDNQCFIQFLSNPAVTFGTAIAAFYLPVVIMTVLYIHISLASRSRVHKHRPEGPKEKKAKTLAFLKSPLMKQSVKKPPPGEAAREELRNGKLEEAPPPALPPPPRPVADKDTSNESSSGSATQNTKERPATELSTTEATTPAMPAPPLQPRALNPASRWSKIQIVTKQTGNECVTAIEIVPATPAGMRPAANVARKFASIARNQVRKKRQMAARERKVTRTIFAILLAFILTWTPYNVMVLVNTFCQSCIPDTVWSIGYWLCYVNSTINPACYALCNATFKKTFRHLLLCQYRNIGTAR
M5 ag: CHRM5 agonism in calcium assay | 0.19% of 360,000 active | AID 624037 | activation, % at 3 µM | CHO-K1 hM5 cells, Fluo-8 calcium fluorescence; 0% DMSO wells, 100% maximal acetylcholine response | P08912;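 active = activation above the run's mean over test compounds plus 3 SD, cut at about 23% in these data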;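 note: signal is peak over basal fluorescence ratio across the kinetic read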
CHRM4 agonist: CHRM4 agonism in calcium assay | P08173 | CHO-K1 hM4/Gqi5, Fluo-8 calcium fluorescence; vehicle 0%, full acetylcholine response 100% | activation, % at 3 µM | 0.14% of 360,000 active;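 active = activation above the run mean over all test wells plus 3 SD, cut at about 32% in these data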;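 note: peak over basal fluorescence ratio per well then scaled between controls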
CHRM5 antagonist: antagonists of human muscarinic M5 receptor (CHRM5); CHO-hM5 cells, Fluo-8 calcium fluorescence, ACh EC80; inhibition, % at 3 µM; 0.59% of 360,000 active;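 active = inhibition above a per-plate cutoff, the mean of that plate's test compounds plus 3 SD, cut at about 27% in these data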
CHRM4 PAM: positive allosteric modulators of human muscarinic M4 receptor. P08173. CHO-K1 hM4/Gqi5, Fluo-8 calcium fluorescence, ACh EC20; 0% = ACh EC20, 100% = maximal ACh. activation, % at 3 µM. 0.4% of 360,000 active;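 active = activation above its plate's cutoff, the mean activation of sample wells plus 3 SD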
CHRM5 PAM: CHRM5 positive allosteric modulation. 0.3% of 360,000 active. CHO-K1 hM5, Fluo-8 calcium, ACh EC20 PAM; 0% = ACh EC20, 100% = ACh EC100. P08912. AID 624038. activation, % at 3 µM;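 active = activation above the run cutoff, the mean activation of all test compounds plus 3 SD, cut at about 18% in these data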
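System: CHO-K1 cell line with stable human muscarinic M5 receptor expression | Also added: EC20 acetylcholine as agonist stimulus | Compound: One concentration, 3 µM final (nominal) | Timing: Fluo-8 loading 80 min at 37 °C plus 30 min room temperature | Measured by: Fluo-8 calcium dye fluorescence, kinetic read | Read-out basis: % activation, ACh-normalized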
Of the large screens only hits and unclear results are named; the others gave an inactive call. Rows were chosen to be rich in hits. Some 1.8% of all compounds tested hit in one or more screens of this group.

COc1cccc(C=Cc2nccc3ccccc23)c1OC	none
COc1ccc(C(C)=O)cc1COC(=O)CSCC(=O)Nc1ccc(C)cc1	CHRM4 antagonist 26.4
CCOc1ccc(NS(=O)(=O)c2ccc(C(=O)NCC(c3ccc(OC)cc3)N3CCOCC3)cc2)cc1 (configuration not stated)	none
CCc1cccc(C)c1NC(=O)c1ccccc1	none
CCN(C(=O)COC(=O)Cc1c[nH]c2ccccc12)C1CCS(=O)(=O)C1 (configuration not stated)	CHRM4 PAM 19
Cc1ncc(C[n+]2csc(C)c2C)c(N)n1	CHRM5 PAM 22
CN1CCN(CCCN2c3ccccc3Sc3ccc(Cl)cc32)CC1	none
COc1cc(C=C2C(=O)OC(C)(C)OC2=O)cc(Cl)c1OCC(=O)Nc1ccccc1	none
S=C(Nc1cc(Cl)cc(Cl)c1)NC1CCN(Cc2ccccc2)CC1	CHRM4 agonist 35, CHRM5 antagonist 28
CCOC(=O)Cn1c2c(c(=N)c3ccccc31)CCC2	CHRM5 PAM 19
O=C(Nc1csc([N+](=O)[O-])c1)Nc1c(Cl)cccc1Cl	none
CCOc1ccc(CCNC(=O)c2cc(C)on2)cc1OCC	CHRM4 PAM 20.8
COc1ccccc1C1=NN(C(=O)c2ccccc2)C(c2ccc(Br)cc2)C1 (configuration not stated)	none
COc1cc(/C=C2\SC(=S)N(NC(=O)c3cccc(O)c3)C2=O)ccc1O	CHRM4 agonist 36
Cc1cccc(CSCc2ccc(C(=O)NC3CCCC3)o2)c1	none
O=C(NCc1ccco1)c1ccc(CN2CCOCC2)cc1	CHRM5 PAM 19.3
COc1ccc(C(CCN2CCCCC2)c2c(OC)cc(OC)c3c(-c4ccccc4)cc(=O)oc23)cc1 (configuration not stated)	CHRM4 antagonist 34.2
S=C(NCCCN1CCOCC1)N(Cc1ccccc1)Cc1ccccc1	CHRM5 antagonist 31
COc1ccccc1Nc1nc(=O)[nH]nc1C	none
O=C(O)[C@@H]1CCCN1S(=O)(=O)c1cccc(S(=O)(=O)N2CCC[C@H]2C(=O)O)c1	none
CCN(CC)c1ccc2cc(-c3nc4ccccc4[nH]3)c(=O)oc2c1	M5 ag 119.0, CHRM4 agonist 552.2, CHRM5 antagonist 36.4
Cc1ccc(-c2noc(COC(=O)c3ccco3)n2)cc1	none
CCC[N+]1(CC#CCC(c2ccccc2)c2ccccc2)CCCCC1	CHRM4 antagonist 27.0
CCN(CC)C(=O)CSc1nc2ccccc2c(=O)n1-c1ccccc1OC	CHRM4 PAM 36
CCCCc1nc2cc(C(=O)NCc3nccn3CC)ccc2o1	CHRM4 antagonist 32.4
COc1ccc(C(CNC(=O)c2ccc(NS(=O)(=O)c3ccc(F)c(C)c3)cc2)N2CCCC2)cc1 (configuration not stated)	CHRM4 antagonist 28
O=C(CN1CCC(NC(=O)C2CCCCC2)CC1)NCc1ccco1	none
COc1ccc(S(=O)(=O)n2c(N)nc3ccccc32)cc1	CHRM4 antagonist 73, CHRM5 antagonist 69
O=C(Nc1ccc(Cl)c(Cl)c1)OCc1cccnc1	CHRM4 antagonist 34.2, CHRM5 antagonist 31.2
Cn1cc(Cl)c(C(=O)Nc2nccs2)n1	none
COc1cc(CN2CCN(C(c3ccccc3)c3ccccc3)CC2)cc(OC)c1OC	CHRM4 antagonist 44.8
CN(C)S(=O)(=O)N1CCC(Oc2cccc(C(=O)NC3CCOC3)c2)CC1 (configuration not stated)	none
CCOC(=O)c1ccc(N2C(=O)CC(Nc3ccc(O)cc3)C2=O)cc1 (configuration not stated)	none
COC(=O)c1ccc(S(=O)(=O)N2CCN(CCO)CC2)n1C	CHRM5 PAM 25.0
S=c1c2c(nc3nc[nH]n13)CCC2	CHRM5 PAM 18.3
COc1cc(/C=C2/C(=O)CNC2=O)ccc1O	none
O=C(O)c1cccc(Nc2nc(Nc3ccccc3)nc(N3CCCC3)n2)c1	CHRM4 PAM 24.8
CCc1ccc(OCC(=O)N2CC(C(N)=O)Oc3ccccc32)cc1 (configuration not stated)	none
O=C(NCC1CCCO1)c1ccccc1 (configuration not stated)	none
C/C(COc1ccccc1)=N\NC(=O)c1nnn(-c2nonc2N)c1CSc1ccccc1	none
FC(F)Oc1ccc(NC(=S)NC2CCSc3ccccc32)cc1 (configuration not stated)	CHRM4 antagonist 60, CHRM5 antagonist 43
O=[N+]([O-])c1ccc(NN=Cc2cccc(O)c2)nc1	none
Cc1cc(C)n2ncc(C(=O)NCc3ccccc3)c2n1	CHRM5 PAM 31.2
CCCCNc1c(-c2ccc(SC(C)CC)c(OC)c2)nc2ccc(Cl)cn12 (configuration not stated)	CHRM4 antagonist 34.6
O=c1oc2c(CN3CCOCC3)c(O)ccc2c2c1CCC2	none
CCCCCCCCCCOC(=O)Cn1c(COc2ccccc2OC)[n+](C)c2ccccc21	CHRM4 antagonist 58, CHRM5 antagonist 45
COc1cccc(C2CC(c3ccccc3)=NN2S(=O)(=O)c2ccc(C)cc2)c1OC (configuration not stated)	CHRM5 PAM 27
CSc1ccc(C2=C/C(=C3/SC(=S)NC3=O)c3ccccc3O2)cc1	none
O=C(CN1CCN(C(=O)c2cncn2-c2ccccc2)CC1)Nc1ccccc1Cl	none
COc1ccc(CNC(=O)Nc2nc(C(N)Cc3ccc(F)cc3)cs2)cc1 (configuration not stated)	none
CN(C)c1ccc(CN2CCC(C(=O)NC(c3ccc(F)cc3)c3ccc4ccccc4n3)CC2)cc1 (configuration not stated)	CHRM5 antagonist 35.8
CC1=NOC(=O)/C1=C\c1ccc(-c2ccc(Br)cc2)o1	CHRM4 antagonist 34, CHRM5 antagonist 31
CC(=O)Nc1ccc(C(=O)OCC(=O)NCc2ccccc2)cc1	CHRM5 antagonist 27
CCOc1ccccc1C(=O)N(C)Cc1cc2cc(OC)ccc2[nH]c1=O	none
COc1ccccc1NC(=O)NCC1CC1(Cl)Cl (configuration not stated)	none
Cc1oc(C(=O)O)cc1COc1ccccc1Cl	M5 ag 30, CHRM5 PAM 42
CC(Sc1ccsc1[N+](=O)[O-])C(=O)NCc1ccco1 (configuration not stated)	CHRM4 PAM 22.9
